The list is not random: actives were taken first. Their share in the collection is about 4.1%.
DTT redox prof – compounds producing H2O2 with reducing agent – biochemical, NIH compound library profiling, artefact control for MLSCN library redox annotation, primary screen | DTT-dependent redox cycling H2O2, phenol red/HRP absorbance; 100% = 100 µM peroxide control, 0% = buffer | activation, % at 10 µM | 200,000 tested, 0.03% active | AID 878;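 active = activation of at least 50% relative to the plate's high and low controls in the primary single-dose screen; inactive = activation below 50%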;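 also: compound incubated with DTT at 0.8 mM final as the reducing agent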
Cl transport mod – modulators of human KCC2 chloride dependent transport; 190,000 tested, 2.2% active; KCC2 cells, thallium flux FluoZin-2 fluorescence; Q9H2X9; B-score of Tl+ flux slope (higher = more flux/activation; lower = inhibition) at 10 µM;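 active = thallium flux slope and its plate-corrected score both differing from the plate sample mean at a set confidence after two filtering rounds, in either direction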;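 also: slope of fluorescence scaled to starting intensity during 10 to 20 s after thallium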
Autophagy HCS – modulators of autophagy; calls only at 10 µM (by protocol); AID 463193; 190,000 tested, 0.98% active; MEF GFP-LC3 puncta imaging; test concentration mostly 10 µM;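 active = percentage of spot-positive cells more than 3 SD above its plate mean, without a fluorescence outlier flag or 80% toxicity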;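 also: spot-positive cell cutoff set from DMSO-treated cells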
Dynein cargo inh – dynein cargo transport inhibition; 3617.4 mouse cells, GR-EGFP nuclear translocation imaging; test concentration mostly 20 µM; stimulated with dexamethasone, 1 µM; active compounds read low; z-score, hits read low; 220,000 tested, 0.47% active;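 active = plate z-score of nuclear minus cytoplasmic receptor signal below a set negative limit, without overly bright fluorescence or cell loss, cut at about -3.5 in these data, passing the limit was not always enough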;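 also: z-score of nuclear minus cytoplasmic ring GR-EGFP intensity difference per well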
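Medium: Induction medium lacking tetracycline, stripped serum | Probe or stimulus: 1.0 µM final dexamethasone stimulus | Schedule: 48 h induction, then 1 h compound, then 30 min agonist, 37 °C | Signal: Automated 10x imaging of fixed Hoechst-stained cells | Evaluation: Per-cell GR-EGFP intensity, nucleus versus surrounding cytoplasmic ring, well-averaged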
ROMK mod – modulates human ROMK potassium channel activity. AID 1918. B-score at 10 µM. Tet-inducible ROMK, thallium flux fluorescence; actives lie on both sides. P48048. 130,000 tested, 2% active;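 active = signal ratio slope over the read window, or its plate-corrected B-score, at least 3 SD from the plate mean, either direction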;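 also: B-score of the F/F0 ratio slope over 7 to 12 s after thallium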
Target sequence (P48048 whole entry, looked up): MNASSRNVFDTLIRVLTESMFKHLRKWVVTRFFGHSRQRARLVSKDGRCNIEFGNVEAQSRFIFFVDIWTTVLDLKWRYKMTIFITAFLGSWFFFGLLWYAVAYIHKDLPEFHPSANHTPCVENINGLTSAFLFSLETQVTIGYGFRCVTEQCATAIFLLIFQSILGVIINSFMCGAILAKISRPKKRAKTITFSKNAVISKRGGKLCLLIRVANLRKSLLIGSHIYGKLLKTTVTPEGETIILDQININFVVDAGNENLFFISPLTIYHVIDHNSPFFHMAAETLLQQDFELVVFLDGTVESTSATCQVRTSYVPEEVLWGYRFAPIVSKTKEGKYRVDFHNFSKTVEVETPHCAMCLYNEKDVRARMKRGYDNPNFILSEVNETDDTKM
Starred values were filed as active, the others as inactive; i = inactive; · = not tested or not shown; + = active, no number.

SMILES	DTT redox prof	Cl transport mod	Autophagy HCS	Dynein cargo inh	ROMK mod
COc1cc2c3nnc(-c4ccccc4)c-3cn(Cc3ccccc3F)c2cc1OC	0	-1.3	i	1.4	-6.8*
Cc1ccc(C2C3CN(C(C)C)CC=C3C(C#N)=C(N)C2(C#N)C#N)cc1 (stereo unspecified)	·	·	·	·	-4.3*
Cc1ccc(N2CC(C(=O)Oc3cccc(N4C(=O)CCC4=O)c3)CC2=O)cc1 (stereo unspecified)	-1	7.1*	i	0.4	·
N=c1c(-c2nc3ccccc3[nH]2)cc(C(=O)c2cccs2)nn1-c1ccc(Cl)cc1	2	0.12	+	0.14	·
CCCCn1c(NS(=O)(=O)c2ccccc2)c(S(=O)(=O)c2ccc(C)cc2)c2nc3ccccc3nc21	100*	-7.1*	i	0.48	·
O=C(NC(=S)Nc1ccc(N2CCOCC2)c(Cl)c1)c1cncc(Br)c1	0	11*	i	-0.36	0.66
COc1ccc2c(c1)SCC/C2=C\CN1C(=O)CCC1=O	-1	1	i	0.25	-0.19
O=C(CCN1CCN(c2ccccc2)CC1)N/N=C/c1ccccc1OC(F)F	-2	-0.29	+	0.14	0.69
CC(NC(=O)OC(C)(C)C)C(=O)NC(CCC(=O)OCc1ccccc1)C(N)=O (stereo unspecified)	0	0.51	i	-0.67	0.26
O=[N+]([O-])c1ccc(N/N=C\c2ccccc2OCc2ccccc2)cc1	3	0.66	+	-0.039	-0.24
COc1ccc(NC(=O)CSC2=C(C#N)C(c3ccco3)C3=C(CCCC3=O)N2)c(OC)c1 (stereo unspecified)	0	·	i	1.2	-0.77
CCN(CC)S(=O)(=O)c1ccc2oc(C(=O)NCC3COc4ccccc4O3)c(C)c2c1 (stereo unspecified)	-1	-0.04	+	0.075	·
C=CCNC(=S)Nc1nc2c(cc1C(=O)OCC)CCCC2	0	63*	i	-0.68	0.57
CC1=NN(C(N)=S)C(=O)C1N=Nc1ccccc1C (stereo unspecified)	1	18*	i	-0.43	·
CCOC(=O)c1c(NC(=S)Nc2ccccc2)sc(C)c1C	0	0.055	i	-0.56	·
Cc1nc2ccccc2n1-c1nc(-c2ccco2)cc(C(F)(F)F)n1	-2	-0.18	+	-0.36	·
COc1ccc2c(c1)c1nc3ccccc3nc1n2CC(=O)OC(C)C	0	1	+	0.94	-0.35
CCOC(=O)C1=C(C)NC(C)=C(C(=O)OCC)C1C(=O)OCC(=O)N(C)C1CCS(=O)(=O)C1 (stereo unspecified)	0	-0.0025	i	-0.32	0.88
CC(Nc1nc(N2CCNCC2)nc2ccccc12)c1ccccc1 (stereo unspecified)	-1	0.056	+	0.038	-2.8
O=C(N=c1ccn(-c2nc3ccccc3nc2NS(=O)(=O)c2ccc(Cl)cc2)cc1)c1cccs1	·	0.93	·	0.29	·
CC(C)c1ccc(C2C(C#N)=C(N)N3C(=C2C#N)Sc2ccccc23)cc1 (stereo unspecified)	1	0.27	+	-1	·
COc1cccc(NC(=O)c2ccc(NCCCN3CC(C)CC(C)C3)c([N+](=O)[O-])c2)c1 (stereo unspecified)	-1	0.14	+	0.32	0.31
Cc1nc2ccc(NC(=O)c3cccc(S(=O)(=O)N(C)c4ccccc4)c3)cc2s1	0	-1.7	i	0.27	-1.4
CCC(C)NC(=O)c1ccc(-n2c(=S)[nH]c3ccccc3c2=O)cc1 (stereo unspecified)	0	-0.008	i	-0.49	-0.19
Cc1[nH]c2ccccc2c1C(=O)CCl	-1	-0.41	+	-3	-1.7
SMILES	DTT redox prof	Cl transport mod	Autophagy HCS	Dynein cargo inh	ROMK mod
Cc1[nH]n(-c2ccccc2)c(=O)c1/C=N/c1ccccn1	0	18*	i	-0.34	·
COc1ccc(OC)c(C2C3CN(C(C)C)CC=C3C(C#N)=C(N)C2(C#N)C#N)c1 (stereo unspecified)	-1	·	+	-2.3	-0.96
Cc1ccccc1Nc1nnc(SCC(=O)Nc2ncc(C(F)(F)F)cc2Cl)s1	0	-1.7	i	0.98	·
CCCCN(C(=O)c1ccc(Cl)cc1)C1CC2CCC(C1)N2C (stereo unspecified)	0	0.42	·	-0.17	·
Clc1cccc(-c2cc3nc4c(c(N5CCNCC5)n3n2)CCCC4)c1	0	0.76	+	-2.8	·
S=c1[nH]nc(COc2ccc(Cl)cc2)n1Cc1ccccc1	0	0.45	i	-0.98	0.26
Cc1cccc(NC(=O)c2ccc(S(=O)(=O)N3CCOCC3)cc2)n1	-1	0.0049	i	-0.23	-0.24
CC(C)(C(=O)Nc1nccs1)c1ccccc1	0	-0.38	i	-0.78	-1.6
